Data from ChEMBL document CHEMBL1123031, “Adriamycin analogues. rationale, synthesis, and preliminary antitumor evaluation of highly active DNA-nonbinding N-(trifluoroacetyl)adriamycin 14-O-hemiester derivatives” (1985).
Each block holds one molecule with its values, some of them ahead of it.

Experiments:
Format in all cases: functional
[1] = tested on: Mus musculus; test: In vivo percent increase in life span relative to untreated controls in B6D2F1/J male mice at dose 30 mg/kg
[2] = tested on: Mus musculus; test: In vivo percent increase in life span relative to untreated controls in B6D2F1/J male mice at dose 60 mg/kg
[3] = tested on: Mus musculus; test: In vivo percent increase in life span relative to untreated controls in B6D2F1/J male mice at dose 50 mg/kg
[4] = tested on: Mus musculus; test: In vivo antitumor efficacy expressed as number survivors in 60-days out of 7 male mice at dose 60 mg/kg; Value represented as = 5/7
[5] = tested on: Mus musculus; test: In vivo antitumor efficacy expressed as number survivors in 60-days out of 7 male mice at dose 30 mg/kg; Value represented as = 4/7
[6] = tested on: CCRF-CEM; test: In vitro inhibitory activity against CCRF-CEM cell growth in culture, after 48-h incubation.; details: Homo sapiens, read-out: ID50 (the source's name)
How it was run: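 Human lymphoblastic leukemia CCRF-CEM cells grown in culture with drug for 48 h. ID50 is the drug concentration that inhibits culture growth by 50% relative to untreated controls, reported in μM.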

[7] = tested on: Mus musculus; test: In vivo antitumor efficacy expressed as number survivors in 60-days out of 7 male mice at dose 40 mg/kg; Value represented as = 6/7
[8] = tested on: Mus musculus; test: In vivo antitumor efficacy expressed as number survivors in 60-days out of 7 male mice at dose 20 mg/kg; Value represented as = 3/7
[9] = tested on: Mus musculus; test: In vivo percent increase in life span relative to untreated controls in B6D2F1/J male mice at dose 40 mg/kg
[10] = tested on: Mus musculus; test: In vivo antitumor efficacy expressed as number survivors in 60-days out of 7 male mice at dose 50 mg/kg; Value represented as = 5/7
[11] = tested on: Mus musculus; test: In vivo percent increase in life span relative to untreated controls in B6D2F1/J male mice at dose 20 mg/kg
[12] = tested on: Mus musculus; test: In vivo percent increase in life span relative to untreated controls in B6D2F1/J male mice at dose 4 mg/kg
[13] = tested on: Mus musculus; test: In vivo percent increase in life span relative to untreated controls in B6D2F1/J male mice at dose 1 mg/kg
[14] = tested on: Mus musculus; test: In vivo antitumor efficacy expressed as number survivors in 60-days out of 7 male mice at dose 5 mg/kg; Value represented as = 0/7
[15] = tested on: Mus musculus; test: In vivo antitumor efficacy expressed as number survivors in 60-days out of 7 male mice at dose 3 mg/kg; Value represented as = 0/7
[16] = tested on: Mus musculus; test: In vivo antitumor efficacy expressed as number survivors in 60-days out of 7 male mice at dose 4 mg/kg; Value represented as = 0/7
[17] = tested on: Mus musculus; test: In vivo antitumor efficacy expressed as number survivors in 60-days out of 7 male mice at dose 1 mg/kg; Value represented as = 0/7
[18] = tested on: Mus musculus; test: In vivo percent increase in life span relative to untreated controls in B6D2F1/J male mice at dose 2 mg/kg
[19] = tested on: Mus musculus; test: In vivo antitumor efficacy expressed as number survivors in 60-days out of 7 male mice at dose 2 mg/kg; Value represented as = 0/7
[20] = tested on: Mus musculus; test: In vivo percent increase in life span relative to untreated controls in B6D2F1/J male mice at dose 3 mg/kg
[21] = tested on: Mus musculus; test: In vivo antitumor efficacy expressed as number survivors in 60-days out of 7 male mice at dose 50 mg/kg; Value represented as = 0/7
[22] = tested on: Mus musculus; test: In vivo percent increase in life span relative to untreated controls in B6D2F1/J male mice at dose 70 mg/kg
[23] = tested on: Mus musculus; test: In vivo antitumor efficacy expressed as number survivors in 60-days out of 7 male mice at dose 60 mg/kg; Value represented as = 0/7
[24] = tested on: Mus musculus; test: In vivo antitumor efficacy expressed as number survivors in 60-days out of 7 male mice at dose 40 mg/kg; Value represented as = 0/7
[25] = tested on: Mus musculus; test: In vivo antitumor efficacy expressed as number survivors in 60-days out of 7 male mice at dose 70 mg/kg; Value represented as = 1/7
[26] = tested on: Mus musculus; test: In vivo antitumor efficacy expressed as number survivors in 60-days out of 7 male mice at dose 40 mg/kg; Value represented as = 3/7
[27] = tested on: Mus musculus; test: In vivo antitumor efficacy expressed as number survivors in 60-days out of 7 male mice at dose 60 mg/kg; Value represented as = 7/7
[28] = tested on: Mus musculus; test: In vivo antitumor efficacy expressed as number survivors in 60-days out of 7 male mice at dose 50 mg/kg; Value represented as = 1/7
[29] = tested on: Mus musculus; test: In vivo antitumor efficacy expressed as number survivors in 60-days out of 7 male mice at dose 70 mg/kg; Value represented as = 6/7
[30] = tested on: Mus musculus; test: In vivo antitumor efficacy expressed as number survivors in 60-days out of 7 male mice at dose 60 mg/kg; Value represented as = 6/7
[31] = tested on: Mus musculus; test: In vivo antitumor efficacy expressed as number survivors in 60-days out of 7 male mice at dose 70 mg/kg; Value represented as = 7/7
[32] = tested on: Mus musculus; test: In vivo antitumor efficacy expressed as number survivors in 60-days out of 7 male mice at dose 50 mg/kg; Value represented as = 4/7
[33] = tested on: Mus musculus; test: In vivo antitumor efficacy expressed as number survivors in 60-days out of 7 male mice at dose 30 mg/kg; Value represented as = 0/7
[34] = tested on: Mus musculus; test: In vivo antitumor efficacy expressed as number survivors in 60-days out of 7 male mice at dose 40 mg/kg; Value represented as = 1/7
[35] = tested on: Mus musculus; test: In vivo antitumor efficacy expressed as number survivors in 60-days out of 7 male mice at dose 50 mg/kg; Value represented as = 2/7
[36] = tested on: Mus musculus; test: In vivo antitumor efficacy expressed as number survivors in 60-days out of 7 male mice at dose 70 mg/kg; Value represented as = 4/7
[37] = tested on: Mus musculus; test: In vivo antitumor efficacy expressed as number survivors in 60-days out of 7 male mice at dose 60 mg/kg; Value represented as = 4/7
[38] = tested on: Mus musculus; test: In vivo antitumor efficacy expressed as number survivors in 60-days out of 7 male mice at dose 60 mg/kg; Value represented as = 1/7

Structure (SMILES): CCCCC(=O)OCC(=O)[C@]1(O)Cc2c(O)c3c(c(O)c2[C@@H](OC2CC(NC(=O)C(F)(F)F)C(O)C(C)O2)C1)C(=O)c1c(OC)cccc1C3=O (some centres undefined)
ILS at 30 mg/kg [1]: > 445% | ILS at 60 mg/kg [2]: > 445% | ILS at 50 mg/kg [3]: > 445% | Survivors [4]: 5 | Survivors [5]: 4 | IC50 [6]: 240 nM | Survivors [7]: 6 | Survivors [8]: 3 | ILS at 40 mg/kg [9]: > 445% | Survivors [10]: 5 | ILS at 20 mg/kg [11]: 281%

Structure (SMILES): COc1cccc2c1C(=O)c1c(O)c3c(c(O)c1C2=O)C[C@@](O)(C(=O)CO)C[C@@H]3O[C@H]1C[C@H](N)[C@H](O)[C@H](C)O1 [DOXORUBICIN]
ILS at 4 mg/kg [12]: 63% | ILS at 1 mg/kg [13]: 81% | Survivors [14]: 0 | IC50 [6]: 50 nM | Survivors [15]: 0 | Survivors [16]: 0 | Survivors [17]: 0 | ILS at 2 mg/kg [18]: 90% | Survivors [19]: 0 | ILS at 3 mg/kg [20]: 181%

Structure (SMILES): COc1cccc2c1C(=O)c1c(O)c3c(c(O)c1C2=O)C[C@@](O)(C(=O)COC(=O)CCC(=O)O)C[C@@H]3OC1CC(NC(=O)C(F)(F)F)C(O)C(C)O1 (some centres undefined)
ILS at 60 mg/kg [2]: 127% | ILS at 50 mg/kg [3]: 118% | Survivors [21]: 0 | ILS at 70 mg/kg [22]: 190% | Survivors [23]: 0 | IC50 [6]: 300 nM | Survivors [24]: 0 | Survivors [25]: 1 | ILS at 40 mg/kg [9]: 127%

Structure (SMILES): COc1cccc2c1C(=O)c1c(O)c3c(c(O)c1C2=O)C[C@@](O)(C(=O)COC(=O)CCCCCC(=O)O)C[C@@H]3OC1CC(NC(=O)C(F)(F)F)C(O)C(C)O1 (some centres undefined)
ILS at 60 mg/kg [2]: > 445% | ILS at 50 mg/kg [3]: 136% | Survivors [26]: 3 | Survivors [27]: 7 | Survivors [28]: 1 | ILS at 70 mg/kg [22]: > 445% | IC50 [6]: 360 nM | ILS at 40 mg/kg [9]: 181% | Survivors [29]: 6

Structure (SMILES): COc1cccc2c1C(=O)c1c(O)c3c(c(O)c1C2=O)C[C@@](O)(C(=O)COC(=O)CCCCC(=O)O)C[C@@H]3OC1CC(NC(=O)C(F)(F)F)C(O)C(C)O1 (some centres undefined)
ILS at 60 mg/kg [2]: > 445% | ILS at 50 mg/kg [3]: > 445% | Survivors [30]: 6 | ILS at 70 mg/kg [22]: > 445% | IC50 [6]: 310 nM | Survivors [7]: 6 | Survivors [31]: 7 | ILS at 40 mg/kg [9]: > 445% | Survivors [10]: 5

Structure (SMILES): COc1cccc2c1C(=O)c1c(O)c3c(c(O)c1C2=O)C[C@@](O)(C(=O)COC(=O)CCCCCCCCC(=O)O)C[C@@H]3OC1CC(NC(=O)C(F)(F)F)C(O)C(C)O1 (some centres undefined)
ILS at 60 mg/kg [2]: > 445% | ILS at 50 mg/kg [3]: > 445% | ILS at 70 mg/kg [22]: > 445% | Survivors [4]: 5 | Survivors [32]: 4 | IC50 [6]: 500 nM | Survivors [24]: 0 | ILS at 40 mg/kg [9]: 109% | Survivors [29]: 6

IC50 [6]: 230 nM
Structure (SMILES): COc1cccc2c1C(=O)c1c(O)c3c(c(O)c1C2=O)C[C@@](O)(C(=O)CO)C[C@@H]3OC1CC(NC(=O)C(F)(F)F)C(O)C(C)O1 (some centres undefined)

Structure (SMILES): COc1cccc2c1C(=O)c1c(O)c3c(c(O)c1C2=O)C[C@@](O)(C(=O)COC(=O)CCCC(=O)O)C[C@@H]3OC1CC(NC(=O)C(F)(F)F)C(O)C(C)O1 (some centres undefined)
ILS at 30 mg/kg [1]: 81% | Survivors [33]: 0 | ILS at 60 mg/kg [2]: > 445% | ILS at 50 mg/kg [3]: 172% | ILS at 70 mg/kg [22]: > 445% | Survivors [34]: 1 | IC50 [6]: 280 nM | Survivors [35]: 2 | Survivors [36]: 4 | ILS at 40 mg/kg [9]: 109% | Survivors [37]: 4

Structure (SMILES): COc1cccc2c1C(=O)c1c(O)c3c(c(O)c1C2=O)C[C@@](O)(C(=O)COC(=O)CCCCCCCC(=O)O)C[C@@H]3OC1CC(NC(=O)C(F)(F)F)C(O)C(C)O1 (some centres undefined)
ILS at 30 mg/kg [1]: 445% | ILS at 60 mg/kg [2]: > 445% | ILS at 50 mg/kg [3]: > 445% | Survivors [26]: 3 | ILS at 70 mg/kg [22]: > 445% | Survivors [4]: 5 | Survivors [5]: 4 | IC50 [6]: 440 nM | Survivors [31]: 7 | ILS at 40 mg/kg [9]: 172% | Survivors [10]: 5

Structure (SMILES): COc1cccc2c1C(=O)c1c(O)c3c(c(O)c1C2=O)C[C@@](O)(C(=O)COC(=O)CC(=O)O)C[C@@H]3OC1CC(NC(=O)C(F)(F)F)C(O)C(C)O1 (some centres undefined)
ILS at 60 mg/kg [2]: 136% | ILS at 50 mg/kg [3]: 109% | Survivors [21]: 0 | ILS at 70 mg/kg [22]: 154% | IC50 [6]: 330 nM | Survivors [24]: 0 | Survivors [25]: 1 | Survivors [38]: 1 | ILS at 40 mg/kg [9]: 109%
